This note sets out measurements from PMC4409664 (Cell, 2015).

Assay type in all cases: binding
One test deals with human TTR. In words: RBP-TTR coimmunoprecipitation from HeLa conditioned media. The note with it: HeLa cotransfected, HA immunoprecipitates. The method in brief:
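HeLa cells cotransfected with myc-tagged TTR plus wild-type or mutant N-terminal HA-tagged human RBP plasmids. Secreted RBP complexes pulled from conditioned media with anti-HA agarose beads and washed in PBS. Western blot of immunoprecipitates probed first for TTR, then for HA.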

The nature of test [1]: In vitro retinol titration by fluorescence enhancement. The note with it: read-out: Kd for retinol; apo-RBP^HA, PBS, fluorescence ex 330 nm, em 460 nm. An outline of the steps:
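Apo RBP-HA was immunopurified from serum-free HeLa conditioned medium, eluted with HA peptide, dialyzed into PBS and checked for homogeneity by gel. Equal amounts of protein (380 nM) were loaded with fresh all-trans retinol (0 to 5 µM) for 1 hr in PBS. Retinol fluorescence enhancement (ex 330, em 460 nm) was read on a microplate reader. Parallel runs used PBS with 0.1% phosphatidylcholine vesicles.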

A further test addresses T1, STRA6 (Homo sapiens, UniProt Q9BX79).
T1 sequence (Q9BX79 1-667): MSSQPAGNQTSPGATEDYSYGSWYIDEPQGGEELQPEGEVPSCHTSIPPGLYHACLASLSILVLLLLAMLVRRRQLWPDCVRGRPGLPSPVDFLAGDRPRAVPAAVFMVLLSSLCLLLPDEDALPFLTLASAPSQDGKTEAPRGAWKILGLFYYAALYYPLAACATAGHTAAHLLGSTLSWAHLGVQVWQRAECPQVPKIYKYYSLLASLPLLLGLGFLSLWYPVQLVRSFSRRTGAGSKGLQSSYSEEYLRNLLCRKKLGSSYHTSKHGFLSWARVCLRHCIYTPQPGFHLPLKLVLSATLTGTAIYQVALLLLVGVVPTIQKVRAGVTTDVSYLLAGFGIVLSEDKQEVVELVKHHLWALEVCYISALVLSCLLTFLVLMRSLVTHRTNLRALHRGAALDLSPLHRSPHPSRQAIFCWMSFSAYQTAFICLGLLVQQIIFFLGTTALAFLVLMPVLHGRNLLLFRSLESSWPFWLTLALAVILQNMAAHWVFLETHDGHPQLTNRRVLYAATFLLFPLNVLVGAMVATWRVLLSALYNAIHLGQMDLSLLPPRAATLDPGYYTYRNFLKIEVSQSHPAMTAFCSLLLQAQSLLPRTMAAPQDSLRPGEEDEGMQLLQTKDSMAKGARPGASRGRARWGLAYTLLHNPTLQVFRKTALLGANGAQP
The test can be described thus: STRA6-RBP equilibrium and kinetic analysis by ELISA on STRA6+ HEK293T cells. The note with it: read-out: Kd for STRA6, apo RBP^HA, 90 min at 37°C. The method in brief:
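Cells transfected with STRA6myc or vector were grown on poly-D-lysine. They were incubated 90 min at 37°C with medium containing 0–80 µg/mL apo RBP-HA and 0.5% BSA, washed in ice-cold HBSS, and bound RBP was eluted with 25 mM glycine HBSS pH 3. RBP was quantified by ELISA, with control-cell binding subtracted. Kd came from isotherms and reciprocal plots. TTR affinity was measured by SPR, running a TTR series over captured apo His-RBP.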
On the technique in general: ELISA stands for enzyme-linked immunosorbent assay.

pKd: −log10 of the molar value.

For the substance serum retinol binding protein [WT], the “interaction with human TTR in coimmunoprecipitation” value in the test on human TTR is on record as “interacted strongly”. Also, the figures for the pKd (in test [1]; on STRA6) were roughly 7.10 and 7.23, respectively.

In general, pKd refers to −log10 of the Kd, conventionally taken in molar units.
